Experimental data of several laboratories.
Protocols differ between the studies behind these lines.
Target: Mitogen-activated protein kinase 3 (MAPK3, Homo sapiens, UniProt P27361)

c1cnn2ncc(-c3ccnc(N4CCC45COC5)n3)c2c1  remaining binding (binding; 1 µM): 94%
Cn1cc(Cl)c2c(Oc3c(F)cc(Nc4cc(Cl)nc(N)n4)cc3F)ccnc21  remaining binding (cell-free assay, competition with immobilised ligand; 0.1 µM): 98%
F[C@@H]1CCN(c2nccc(-c3cnn4ncccc34)n2)C1  remaining binding (binding; 1 µM): 85%
C=CC(=O)N1CCC(C(=O)NCC(=O)N2CCN(c3nc(-c4cnc(N)nc4C(F)F)nc(N4CCOCC4)n3)CC2)CC1  remaining binding (binding, competition with immobilised ligand; 1 µM): 100%
C[C@@H]1CCN(c2nccc(-c3cnn4ncccc34)n2)C1  remaining binding (binding; 1 µM): 83%
O=C(Nc1c[nH]nc1C(=O)NC1CCNCC1)c1cc(F)cc(F)c1  remaining binding (binding, competition with immobilised ligand; 1 µM): 100%
O=C(O)[C@@H]1[C@@H](Cn2nnc3ccccc3c2=O)CC[C@H]1C(=O)c1ccc(OCCC2CCOCC2)cc1  remaining binding (cell-free assay, competition with immobilised ligand; 1 µM): 100%
COc1ccnn2ncc(-c3ccnc(N(C)C)n3)c12  remaining binding (binding; 1 µM): 92%
O=C(c1ccc(Nc2nccc(-c3cc4ccccc4s3)n2)cc1)N1CCC(N2CCCC2)CC1  remaining binding (binding, competition with immobilised ligand; 1 µM): 100%
C[C@@H](c1ccc(-n2cnc3c(N)ncnc32)cc1)N1CCc2nn(C)c(Cc3ccccc3)c2C1=O  remaining binding (binding, competition with immobilised ligand; 0.1 µM): 100%
CN([C@@H]1CCc2c(CC(=O)O)c3cc(S(C)(=O)=O)ccc3n2C1)S(=O)(=O)c1ccc(F)cc1  remaining binding (cell-free assay, competition with immobilised ligand; 1 µM): 92%
O=C(c1ccc(Nc2ncc(Cl)c(-c3cc4ccccc4s3)n2)cc1)N1CCC(N2CCCC2)CC1  remaining binding (binding, competition with immobilised ligand; 1 µM): 97%
C[C@@H]1CN(c2cc(-c3nn(C)c4ccc(OC5(C)CC5)cc34)ncn2)C[C@H](C)O1  remaining binding (cell-free assay, competition with immobilised ligand; 1 µM): 100%
CN(C)c1nccc(-c2cnc3ncccn23)n1  remaining binding (binding; 1 µM): 100%
C[C@H](c1cccc(C#N)c1)n1cc(Cl)cc(C(N)=O)c1=N  remaining binding (cell-free assay, competition with immobilised ligand; 1 µM): 97%
C[C@@H]1CN(c2ccc3ncc(-c4ccc5[nH]nc(C6CC6)c5c4)n3n2)C[C@H](C)O1  remaining binding (binding, competition with immobilised ligand; 50 nM): 100%
O=C(NCCCN1CCOCC1)c1ccc(Nc2nccc(-c3cc4ccccc4s3)n2)cc1  remaining binding (binding, competition with immobilised ligand; 1 µM): 100%
N#Cc1ccc(Nc2ccc3[nH]c(=O)[nH]c3c2)c(Cl)c1  remaining binding (cell-free assay, competition with immobilised ligand; 1 µM): 95%
N[C@@H]1CCN(c2nccc(-c3cnn4ncccc34)n2)C1  remaining binding (binding; 1 µM): 91%
CCN1CCN(Cc2ccc(C(=O)Nc3ccc(C)c(Oc4ccc5c(c4)CC(=O)N5)c3)cc2C(F)(F)F)CC1  remaining binding (binding, competition with immobilised ligand; 1 µM): 100%
COc1cnc(Nc2cccc(S(N)(=O)=O)c2)nc1N1CCN(c2ccccc2)C(=O)C1  remaining binding (binding, competition with immobilised ligand; 1 µM): 100%
CO[C@@H](C)c1c(Nc2ccc([C@H](N(C)C(=O)C3CCS(=O)(=O)CC3)C(F)(F)F)cc2)cnc2cc(Cl)nn12  remaining binding (cell-free assay, competition with immobilised ligand; 1 µM): 100%
Cc1cnn2ncc(-c3ccnc(N(C)C)n3)c2c1  remaining binding (binding; 1 µM): 100%
FC(F)(F)Oc1cccc(-c2cnc3ccc(-c4ccncc4)nn23)c1  remaining binding (cell-free assay, competition with immobilised ligand; 5 µM): 88%
Nc1ncc2c(n1)-c1c([nH]c3ccc(C#CC4CC4)cc13)CCCC2  remaining binding (binding, competition with immobilised ligand; 1 µM): 100%
